This note sets out measurements from ChEMBL document CHEMBL1212828, “Synthesis and biological evaluation of novel pyrazole compounds” (Bioorg Med Chem, 2010).

Activity calls are given as the source filed them. No cut-off for these calls is given here.

For assay [1], the target named is T1, Prostaglandin G/H synthase 2 (Homo sapiens) (UniProt P35354).
T1 sequence (whole entry): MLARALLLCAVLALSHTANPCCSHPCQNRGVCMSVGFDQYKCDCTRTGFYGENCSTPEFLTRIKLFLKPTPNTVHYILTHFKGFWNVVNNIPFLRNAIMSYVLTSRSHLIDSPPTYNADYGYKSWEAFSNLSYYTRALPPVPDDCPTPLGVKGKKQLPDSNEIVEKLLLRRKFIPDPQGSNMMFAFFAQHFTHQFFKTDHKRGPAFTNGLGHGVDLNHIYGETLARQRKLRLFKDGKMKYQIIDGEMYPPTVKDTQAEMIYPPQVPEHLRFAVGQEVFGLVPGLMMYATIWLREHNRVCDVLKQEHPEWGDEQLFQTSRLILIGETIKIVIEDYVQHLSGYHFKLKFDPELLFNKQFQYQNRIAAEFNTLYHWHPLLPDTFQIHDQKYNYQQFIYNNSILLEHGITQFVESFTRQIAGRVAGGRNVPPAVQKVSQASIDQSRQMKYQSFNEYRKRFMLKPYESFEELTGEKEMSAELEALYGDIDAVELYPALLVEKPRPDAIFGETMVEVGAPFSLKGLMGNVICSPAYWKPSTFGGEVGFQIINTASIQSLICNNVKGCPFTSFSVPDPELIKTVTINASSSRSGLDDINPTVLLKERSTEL
Kind of assay: Inhibition of human COX2 at 100 uM. In short, it runs like this: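 Screening kit with ovine COX-1 and human recombinant COX-2, run per manufacturer's protocol; percent inhibition of prostaglandin production measured for each isoform.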

Assay [2] relates to THP-1. The assay is described as follows: Neuroprotective activity against LPS and IFN-gamma-stimulated neurotoxin production in human THP1 cell assessed as inhibition of THP1 cell secretion-induced toxicity to human SY-SH5Y cells after 48 hrs of LPS nd IFN-gamma challenge measured after 72 hrs by LDH release assay. It counts as functional, cell-based. In short, it runs like this:
(§1)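 THP-1 cells given compound 15 min before LPS (0.5 µg/mL) plus IFN-γ (150 U/mL), then incubated 48 h. Cell-free supernatant moved onto SH-SY5Y cells plated 24 h earlier. Neuronal survival after 72 h by MTT assay or LDH release. 11 independent experiments; IC50 estimated.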

In assay [3] the test system is Rattus norvegicus. Kind of assay: Antiinflammatory activity in Wistar albino rat assessed as inhibition of formalin-induced paw edema at 20 mg/kg, po administered 1 hr prior to formalin challenge measured after 2 hrs relative to control. It counts as functional. Put shortly:
(§2)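 Male Wistar rats, 180–200 g, groups of five; single oral dose 1 h before 2% formalin (0.1 mL) into subplantar left hind paw under light ether anaesthesia. Paw volume read by water plethysmometer at baseline and 1, 2, 3, 4 h; % inhibition = control (Vt−Vo) minus treated (Vt−Vo), over control, ×100. Means ± SEM; ANOVA with Student–Newman–Keuls.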

Assay [4] concerns Rattus norvegicus. Kind of assay: Antiinflammatory activity in Wistar albino rat assessed as inhibition of formalin-induced paw edema at 20 mg/kg, po administered 1 hr prior to formalin challenge measured after 1 hr relative to control. It counts as functional. Put shortly: as §2
For assay [5], the system named is THP-1. Kind of assay: Neuroprotective activity against LPS and IFN-gamma-stimulated neurotoxin production in human THP1 cell assessed as inhibition of THP1 cell secretion-induced toxicity to human SY-SH5Y cells after 48 hrs of LPS nd IFN-gamma challenge measured after 72 hrs by MTT assay. It counts as functional, cell-based. In short, it runs like this: as §1
Assay [6] relates to SH-SY5Y. Kind of assay: Cytotoxicity against human SH-SY5Y cells assessed as reduction in cell viability at 100 uM after 72 hrs by MTT assay. It counts as functional. In short, it runs like this: (§3)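 SH-SY5Y neuroblastoma cells exposed directly to compound at 5–500 µM; viability determined 72 h later by MTT (0.5 mg/mL final, 1 h at 37 °C, SDS/DMF solubilization overnight, 570 nm), relative to cells in fresh medium only.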

The test system of assay [7] is SH-SY5Y. Kind of assay: Cytotoxicity against human SH-SY5Y cells assessed as reduction in cell viability at 500 uM after 72 hrs by MTT assay. It counts as functional. Put shortly: as §3
Assay [8] has as its system SH-SY5Y. Kind of assay: Neuroprotective activity against H2O2-induced oxidative stress in human SH-SY5Y cells. The assay is classed as functional, cell-based. In short, it runs like this:
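SH-SY5Y cells seeded at 2 × 10^5/mL in DMEM-F12 with 5% FBS; after 24 h medium replaced by supernatant of THP-1 cells stimulated 24 h with LPS + IFN-γ, or by medium containing 250 µM H2O2, with compound added at transfer. Cell death measured by LDH assay 72 h later; five independent experiments; randomized block ANOVA.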

In assay [9] the test system is THP-1. Kind of assay: Neuroprotective activity against LPS and IFN-gamma-stimulated neurotoxin production in human THP1 cells assessed as increase in THP1 cell secretion-induced LDH release to human SY-SH5Y cells at 10 to 100 uM after 72 hrs. It counts as functional, cell-based. Put shortly: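 THP-1 cells treated with 10–100 µM compound 15 min before LPS/IFN-γ stimulation for 24 h. Supernatants transferred to SH-SY5Y cells. After 72 h, LDH released into the neuronal medium measured colorimetrically and expressed as a fraction of Triton X-100-lysed wells.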

The subject of a further assay is SH-SY5Y (Homo sapiens). Kind of assay: Neuroprotective activity against LPS and IFN-gamma-induced human THP1 cell supernatant-induced death of human SH-SY5Y cells after 72 hrs by MTT assay. To be noted: THP-1.
In assay [10] the test system is THP-1. The assay is described as follows: Antiinflammatory activity in human THP1 cells assessed as reduction in LPS and IFN-gamma-induced MCP1 level at 500 uM after 24 hrs. It counts as functional, cell-based. Put shortly:
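THP-1 cells in DMEM-F12 with 5% FBS, 24-well plates, pretreated 15 min with compound or DMSO vehicle, then stimulated with LPS 0.5 µg/mL plus IFN-γ 150 U/mL for 24 h. Death read as supernatant LDH (iodonitrotetrazolium formazan, 490 nm, fraction of Triton X-100 lysate); survival by MTT; MCP-1 by ELISA. Concentration effects by randomized block ANOVA; 8–11 independent experiments.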

Assay [11] deals with THP-1. Kind of assay: Antiinflammatory activity in human THP1 cells assessed as reduction in LPS and IFN-gamma-induced level at 500 uM after 24 hrs.
For assay [12], the system named is THP-1. Kind of assay: Neuroprotective activity against LPS and IFN-gamma-stimulated neurotoxin production in human THP1 cells assessed as inhibition of THP1 cell secretion-induced toxicity to human sSH-SY5Y cells after 72 hrs by LDH release assay. The assay is classed as functional, cell-based. In short, it runs like this:
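THP-1 cells pretreated 15 min with compound, then stimulated with LPS (0.5 µg/mL) plus IFN-γ (150 U/mL) for 24 h. Cell-free supernatant transferred to SH-SY5Y cells plated 24 h earlier (2 × 10^5 cells/mL). After 72 h, SH-SY5Y viability read by MTT (0.5 mg/mL, 1 h, 37 °C, OD570) or by LDH release (OD490, relative to Triton X-100 lysis). IC50 estimated.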

For `CC(NC(=O)C(=O)Nc1c(C#N)cnn1-c1ccccc1)c1ccccc1` (stereo unspecified), the inhibition in assay [1] was found to be 33.8%. The IC50 in the assay with THP-1 [2] turned out to be 40 µM; in the assay on THP-1 [5] it was 14 µM. For the same compound, the inhibition in vivo at 20 mg/kg with Rattus norvegicus [3] is 27%; in the assay with Rattus norvegicus [4] it was 50%.

With `N#Cc1cnn(-c2ccccc2)c1NC(=O)C(=O)Nc1c(C#N)cnn1-c1ccccc1`, the Activity in the assay with SH-SY5Y [6] is reported as 23%; with SH-SY5Y [7], 86%. The same compound had an inhibition in assay [1] of 14%. Also, the result in the assay on SH-SY5Y [8] was inactive. Moreover, the results for the inhibition in vivo at 20 mg/kg with Rattus norvegicus [3] and with Rattus norvegicus [4] were 41% and 44%, respectively. The outcome in the assay with THP-1 [9], with SH-SY5Y (Homo sapiens), in the assay on THP-1 [10], in the assay with THP-1 [11] and with THP-1 [12] was Active.
